Measured values taken from ChEMBL document CHEMBL1121772, “Synthesis and beta-lactamase inhibitory properties of 2 beta-(chloromethyl)-2 alpha-methylpenam-3 alpha-carboxylic acid 1,1-dioxide” (1981).
In brackets after ≈: the same amount, converted by molar mass.

Columns and labels:
Type in all cases: functional
Staphylococcus aureus [1] = experiment: Minimum inhibitory activity against Staphylococcus aureus A15091
Outline: (§1)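 MICs by agar dilution: organisms were inoculated onto drug-containing agar plates with a multipoint replicating device.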

Mus musculus [2] = species on record: Mus musculus; experiment: Beta-lactamase inhibitory activity against Escherichia coli A21223 using oral mouse protection test in mice; details: read-out: PD50
Outline: (§2)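 Challenge organisms suspended in mucin (2 or 4%) and injected ip into 18-24 g Swiss-Webster (ICR strain) mice. Oral treatment given at 0 and 2 h postchallenge. Observation ran 5 days, and PD50 was calculated by the Spearman-Karber method.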

Escherichia coli [3] = experiment: Minimum inhibitory activity against Escherichia coli A9675; outline: as §1
Escherichia coli [4] = experiment: Minimum inhibitory activity against Escherichia coli A21223; outline: as §1
Staphylococcus aureus [5] = experiment: Minimum inhibitory activity against Staphylococcus aureus A9606; outline: as §1
Mus musculus [6] = species on record: Mus musculus; experiment: Beta-lactamase inhibitory activity against Staphylococcus aureus A15091 using oral mouse protection test in mice; details: read-out: PD50; outline: as §2
Mus musculus [7] = species on record: Mus musculus; experiment: Beta-lactamase inhibitory activity against Staphylococcus aureus A20379 using oral mouse protection test in mice; details: read-out: PD50; outline: as §2
Mus musculus [8] = species on record: Mus musculus; experiment: Beta-lactamase inhibitory activity against Staphylococcus aureus A9606 using oral mouse protection test in mice; details: for ED50: Mus musculus, po, read-out: PD50; outline: as §2
Staphylococcus aureus [9] = experiment: Minimum inhibitory activity against Staphylococcus aureus A20309; outline: as §1
[10] = molecular target: Beta lactamase TEM-1 (Klebsiella pneumoniae) (UniProt Q7B899); experiment: Beta-lactamase inhibitory activity from Klebsiella pneumoniae A20634(TEM) and minimum protective concentration was reported
[11] = molecular target: Metallo-beta-lactamase type 2 (Bacteroides fragilis) (UniProt P25910); experiment: Beta-lactamase inhibitory activity from […] A-22,695 and minimum protective concentration was reported
[12] = molecular target: Beta-lactamase (Staphylococcus aureus) (UniProt P00807); experiment: Beta-lactamase inhibitory activity from Staphylococcus aureus A9606 and minimum protective concentration was reported
Beta-lactamase (Staphylococcus aureus), sequence (P00807 whole entry): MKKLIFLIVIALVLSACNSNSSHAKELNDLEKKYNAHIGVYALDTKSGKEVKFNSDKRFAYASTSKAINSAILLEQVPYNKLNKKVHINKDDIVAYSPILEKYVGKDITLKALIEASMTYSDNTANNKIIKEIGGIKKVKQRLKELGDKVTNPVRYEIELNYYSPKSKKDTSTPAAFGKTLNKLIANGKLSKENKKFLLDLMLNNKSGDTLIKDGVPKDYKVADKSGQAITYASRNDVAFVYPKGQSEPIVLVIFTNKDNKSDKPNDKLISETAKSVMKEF

Beta lactamase TEM-1 (Klebsiella pneumoniae), sequence (Q7B899 as listed by the source): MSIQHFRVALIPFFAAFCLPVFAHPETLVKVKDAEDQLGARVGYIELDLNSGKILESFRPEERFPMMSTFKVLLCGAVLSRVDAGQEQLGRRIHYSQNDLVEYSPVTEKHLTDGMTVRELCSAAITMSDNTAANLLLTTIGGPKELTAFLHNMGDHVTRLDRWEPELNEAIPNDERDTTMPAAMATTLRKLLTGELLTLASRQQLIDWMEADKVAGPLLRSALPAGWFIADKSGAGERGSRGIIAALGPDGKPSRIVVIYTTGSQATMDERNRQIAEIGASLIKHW
Metallo-beta-lactamase type 2 (Bacteroides fragilis), sequence (P25910 whole entry): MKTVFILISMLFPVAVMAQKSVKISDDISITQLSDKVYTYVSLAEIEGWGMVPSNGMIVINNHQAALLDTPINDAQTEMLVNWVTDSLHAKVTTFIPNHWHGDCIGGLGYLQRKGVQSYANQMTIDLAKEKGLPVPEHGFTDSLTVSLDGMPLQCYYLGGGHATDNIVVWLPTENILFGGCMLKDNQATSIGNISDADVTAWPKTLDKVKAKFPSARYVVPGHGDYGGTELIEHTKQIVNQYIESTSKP

| SMILES | MIC (Staphylococcus aureus [1]) [µg/mL] | ED50 (Mus musculus [2]) [mg/kg] | MIC (Escherichia coli [3]) [µg/mL] | MIC (Escherichia coli [4]) [µg/mL] | MIC (Staphylococcus aureus [5]) [µg/mL] | ED50 (Mus musculus [6]) [mg/kg] | ED50 (Mus musculus [7]) [mg/kg] | ED50 (Mus musculus [8]) [mg/kg] | MIC (Staphylococcus aureus [9]) [µg/mL] | MPC [10] [µg/mL] | MPC [11] [µg/mL] | MPC [12] [µg/mL] | PD50 (Mus musculus [8]) [mg/kg] |
| --- | --- | --- | --- | --- | --- | --- | --- | --- | --- | --- | --- | --- | --- |
| CC1(C)S[C@@H]2[C@H](NC(=O)[C@H](N)c3ccc(O)cc3)C(=O)N2[C@H]1C(=O)O [AMOXICILLIN] | > 125 | > 200 | 63 (≈ 172 µM) | 125 (≈ 342 µM) | > 125 | > 800 | > 200 | > 800 | 125 (≈ 342 µM) |  |  |  |  |
| CC1(C)[C@H](C(=O)O)N2C(=O)C[C@H]2S1(=O)=O [SULBACTAM] | > 125 | > 200 | 125 (≈ 536 µM) | > 125 | > 125 | > 200 | > 200 |  | > 125 | 1.6 | 12.5 | 12.5 | > 200 |
| O=C(O)[C@H]1/C(=C/CO)O[C@@H]2CC(=O)N21 [CLAVULANIC ACID] | 32 (≈ 161 µM) |  | 32 (≈ 161 µM) | 32 (≈ 161 µM) | 32 (≈ 161 µM) |  |  |  | 32 (≈ 161 µM) | 0.1 | 6.3 | 0.4 |  |
| CC1(C)S[C@@H]2[C@H](NC(=O)[C@H](N)c3ccc(O)cc3)C(=O)N2[C@H]1C(=O)O.O=C(O)[C@H]1/C(=C/CO)O[C@@H]2CC(=O)N21 | 2 |  | 2 | 8 | 2 |  |  |  | 2 |  |  |  |  |
| CC1(C)S[C@@H]2[C@H](NC(=O)[C@H](N)c3ccc(O)cc3)C(=O)N2[C@H]1C(=O)O.CC1(C)[C@H](C(=O)O)N2C(=O)C[C@H]2S1(=O)=O | 2 | 46 | 4 | 4 | 2 | 160 | 21 | 15 | 4 |  |  |  |  |
| COc1cccc(OC)c1C(=O)N[C@@H]1C(=O)N2[C@@H](C(=O)O)C(C)(C)S(=O)(=O)[C@H]12 |  |  |  |  |  |  |  |  |  | 125 |  | > 100 |  |
| CC1(C)C(C(=O)O)N2C(=O)C(Cl)C2S1(=O)=O (stereo not drawn) |  |  |  |  |  |  |  |  |  | 25 |  | > 100 |  |
| C[C@]1(CCl)[C@H](C(=O)[O-])N2C(=O)C[C@H]2S1(=O)=O.[K+] [BL-P2013] | 125 | > 200 | > 125 | > 125 | 125 | > 200 | > 200 | > 200 | 125 | 3.1 | 12.5 | 3.1 |  |
| CC1(C)S[C@@H]2[C@H](NC(=O)[C@H](N)c3ccc(O)cc3)C(=O)N2[C@H]1C(=O)O.C[C@]1(CCl)[C@H](C(=O)[O-])N2C(=O)C[C@H]2S1(=O)=O.[K+] [AMOXACILLIN +BL-P2013] | 1 | 16 | 2 | 2 | 1 | 72 | 34 | 24 | 2 |  |  |  |  |
